{
  "source": "ChEMBL document CHEMBL1255376",
  "about": "“Comparative surveillance study of telavancin activity against recently collected gram-positive clinical isolates from across the United States” (2008)",
  "assay_type_in_all_cases": "functional",
  "key": {"[1]": {"system": "Streptococcus pyogenes", "test": "Antibacterial activity against Streptococcus pyogenes clinical isolate by broth microdilution method", "outline": "(§1)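 MIC by CLSI broth microdilution in frozen microtiter trays holding serial dilutions of each agent, prepared from standard laboratory powders. E. faecalis ATCC 29212 and ATCC 51299, S. aureus ATCC 29213 and S. pneumoniae ATCC 49619 run in parallel as quality-control strains. Comparator susceptibility interpreted with CLSI breakpoints.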"}, "[2]": {"system": "Streptococcus agalactiae", "test": "Antibacterial activity against Streptococcus agalactiae clinical isolate by broth microdilution method", "outline": "as §1"}, "[3]": {"test": "Antibacterial activity against Streptococcus sp. Group C clinical isolate by broth microdilution method", "outline": "as §1"}, "[4]": {"system": "Streptococcus sp.", "test": "Antibacterial activity against Streptococcus sp. Group F clinical isolate by broth microdilution method", "outline": "(§2)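 MIC by CLSI broth microdilution in frozen microtiter trays holding serial dilutions of each agent, prepared from standard laboratory powders. Comparator susceptibility interpreted with CLSI breakpoints.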"}, "[5]": {"test": "Antibacterial activity against Streptococcus sp. Group G clinical isolate by broth microdilution method", "outline": "as §1"}, "[6]": {"system": "Streptococcus equinus", "test": "Antibacterial activity against Streptococcus bovis clinical isolate by broth microdilution method", "outline": "as §1"}, "[7]": {"system": "Streptococcus constellatus", "test": "Antibacterial activity against Streptococcus constellatus clinical isolate by broth microdilution method", "outline": "as §1"}, "[8]": {"system": "Streptococcus intermedius", "test": "Antibacterial activity against Streptococcus intermedius clinical isolate by broth microdilution method", "outline": "as §1"}, "[9]": {"system": "Streptococcus mitis", "test": "Antibacterial activity against Streptococcus mitis clinical isolate by broth microdilution method", "outline": "as §1"}, "[10]": {"system": "Streptococcus oralis", "test": "Antibacterial activity against Streptococcus oralis clinical isolate by broth microdilution method", "outline": "as §1"}, "[11]": {"system": "Streptococcus sanguinis", "test": "Antibacterial activity against Streptococcus sanguinis clinical isolate by broth microdilution method", "outline": "as §1"}, "[12]": {"system": "Streptococcus sp.", "test": "Antibacterial activity against Streptococcus sp. clinical isolate by broth microdilution method", "outline": "as §2"}, "[13]": {"system": "Streptococcus pneumoniae", "test": "Antibacterial activity against penicillin susceptible Streptococcus pneumoniae clinical isolate by broth microdilution method", "outline": "(§3)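 MICs by CLSI broth microdilution in frozen trays pre-loaded with serial dilutions of each agent. Quality-control strains run in parallel: E. faecalis ATCC 29212 and ATCC 51299, S. aureus ATCC 29213, S. pneumoniae ATCC 49619. Comparator susceptibility categories follow CLSI breakpoints. Methicillin resistance in staphylococci assigned from the oxacillin MIC.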"}, "[14]": {"system": "Staphylococcus aureus", "test": "Antibacterial activity against methicillin-susceptible Staphylococcus aureus clinical isolate by broth microdilution method", "outline": "as §3"}, "[15]": {"system": "Staphylococcus aureus", "test": "Antibacterial activity against methicillin-resistant Staphylococcus aureus clinical isolate by broth microdilution method", "outline": "as §3"}},
  "data": [
    {"compound": "CC1(C)S[C@@H]2[C@H](NC(=O)Cc3ccccc3)C(=O)N2[C@H]1C(=O)O", "note": "[PENICILLIN G]", "values": [
      {"measurement": "MIC", "setting": "[1]", "result": "≤ 0.06", "unit": "µg/mL"},
      {"measurement": "MIC50", "setting": "[1]", "result": "≤ 0.06", "unit": "µg/mL"},
      {"measurement": "MIC90", "setting": "[1]", "result": "≤ 0.06", "unit": "µg/mL"},
      {"measurement": "MIC", "setting": "[2]", "result": "≤ 0.06", "unit": "µg/mL"},
      {"measurement": "MIC50", "setting": "[2]", "result": "≤ 0.06", "unit": "µg/mL"},
      {"measurement": "MIC90", "setting": "[2]", "result": "≤ 0.06", "unit": "µg/mL"},
      {"measurement": "MIC", "setting": "[3]", "result": "≤ 0.06", "unit": "µg/mL"},
      {"measurement": "MIC50", "setting": "[3]", "result": "≤ 0.06", "unit": "µg/mL"},
      {"measurement": "MIC90", "setting": "[3]", "result": "≤ 0.06", "unit": "µg/mL"},
      {"measurement": "MIC", "setting": "[4]", "result": "≤ 0.06", "unit": "µg/mL"},
      {"measurement": "MIC50", "setting": "[4]", "result": "≤ 0.06", "unit": "µg/mL"},
      {"measurement": "MIC90", "setting": "[4]", "result": "≤ 0.06", "unit": "µg/mL"},
      {"measurement": "MIC", "setting": "[5]", "result": "≤ 0.06", "unit": "µg/mL"},
      {"measurement": "MIC50", "setting": "[5]", "result": "≤ 0.06", "unit": "µg/mL"},
      {"measurement": "MIC90", "setting": "[5]", "result": "≤ 0.06", "unit": "µg/mL"},
      {"measurement": "MIC", "setting": "[6]", "result": "≤ 0.06", "unit": "µg/mL"},
      {"measurement": "MIC50", "setting": "[6]", "result": "≤ 0.06", "unit": "µg/mL"},
      {"measurement": "MIC90", "setting": "[6]", "result": 1, "unit": "µg/mL"},
      {"measurement": "MIC", "setting": "[7]", "result": "≤ 0.06", "unit": "µg/mL"},
      {"measurement": "MIC50", "setting": "[7]", "result": "≤ 0.06", "unit": "µg/mL"},
      {"measurement": "MIC90", "setting": "[7]", "result": 1, "unit": "µg/mL"},
      {"measurement": "MIC", "setting": "[8]", "result": "≤ 0.06", "unit": "µg/mL"},
      {"measurement": "MIC50", "setting": "[8]", "result": "≤ 0.06", "unit": "µg/mL"},
      {"measurement": "MIC90", "setting": "[8]", "result": 1, "unit": "µg/mL"},
      {"measurement": "MIC", "setting": "[9]", "result": "≤ 0.06", "unit": "µg/mL"},
      {"measurement": "MIC50", "setting": "[9]", "result": "≤ 0.06", "unit": "µg/mL"},
      {"measurement": "MIC90", "setting": "[9]", "result": 1, "unit": "µg/mL"},
      {"measurement": "MIC", "setting": "[10]", "result": "≤ 0.06", "unit": "µg/mL"},
      {"measurement": "MIC50", "setting": "[10]", "result": "≤ 0.06", "unit": "µg/mL"},
      {"measurement": "MIC90", "setting": "[10]", "result": 1, "unit": "µg/mL"},
      {"measurement": "MIC", "setting": "[11]", "result": "≤ 0.06", "unit": "µg/mL"},
      {"measurement": "MIC50", "setting": "[11]", "result": "≤ 0.06", "unit": "µg/mL"},
      {"measurement": "MIC90", "setting": "[11]", "result": 1, "unit": "µg/mL"},
      {"measurement": "MIC", "setting": "[12]", "result": "≤ 0.06", "unit": "µg/mL"},
      {"measurement": "MIC50", "setting": "[12]", "result": "≤ 0.06", "unit": "µg/mL"},
      {"measurement": "MIC90", "setting": "[12]", "result": 1, "unit": "µg/mL"},
      {"measurement": "MIC", "setting": "[13]", "result": "≤ 0.06", "unit": "µg/mL"},
      {"measurement": "MIC50", "setting": "[13]", "result": "≤ 0.06", "unit": "µg/mL"},
      {"measurement": "MIC90", "setting": "[13]", "result": "≤ 0.06", "unit": "µg/mL"}
    ]},
    {"compound": "GENTAMICIN", "values": [
      {"measurement": "MIC50", "setting": "[14]", "result": 0.25, "unit": "µg/mL"},
      {"measurement": "MIC90", "setting": "[14]", "result": 0.5, "unit": "µg/mL"},
      {"measurement": "MIC50", "setting": "[15]", "result": 0.5, "unit": "µg/mL"},
      {"measurement": "MIC90", "setting": "[15]", "result": 2, "unit": "µg/mL"}
    ]}
  ]
}
